Measured values of several laboratories.
Lines come from different studies, so protocols differ.
Effect on: cell growth or viability

With `CCOCc1sc(NCc2ncccn2)nc1-c1ccccn1` the CC50 was > 40 µM (Huh-7).
With `COc1cc(Nc2nccc(-c3cnn4nc(OC)ccc34)n2)cc(C(F)(F)F)c1` the IC50 was 0.45 µM (NCI-H292; ATP luminescence).
With `COc1ccc(NC(=O)c2c(Nc3ccccc3)sc(C#N)c2NC(=O)CNc2ccccc2Cl)cc1` the viability was 90.3% (HepG2; SRB; 100 µM; 48 h).
`CC(=O)Oc1ccc(/C=N/NC(=O)c2ccc(Nc3cc(C)nc4c(O)cccc34)cc2)cc1` has an inhibition of 31.2% (Huh-7; MTT; 20 µM).
`COc1ccc(NC(=O)c2c(Nc3ccccc3)sc(C#N)c2NC(=O)CNc2ccccc2)cc1` gave a viability of 102% (HepG2; SRB; 1 nM; 48 h).
The inhibition of `Cc1cc(Nc2ccc(C(=O)N/N=C/c3ccc[nH]3)cc2)c2cccc(O)c2n1` is reported as 68.3% (Huh-7; MTT; 20 µM).
For `COc1ccc(NC(=O)c2c(Nc3ccccc3)sc(C#N)c2NC(=O)CNc2ccc([N+](=O)[O-])cc2)cc1`, the viability was 75.2% (HepG2; SRB; 0.1 µM; 48 h).
`CCOC(=O)c1ccc(-n2c(C)cc(C)c(C#N)c2=O)cc1` gave a viability of 100% (HepG2; MTT; 3.125 µM; 24 h).
The CC50 of `CCOC(=O)Cc1sc(NCc2ncccn2)nc1-c1ccccn1` is reported as > 40 µM (Huh-7).
For `CCCCCCCCCCCCNC(=S)NCCCC[C@H](NS(C)(=O)=O)C(=O)N[C@@H](C)C(=O)N[C@@H](CCCNC(=N)N)C(N)=O`, the EC50 was ~100 µM (HEK-293T; MTT; 72 h).
`Cc1cc(Nc2ccc(C(=O)N/N=C/c3nc4ccccc4[nH]3)cc2)c2cccc(O)c2n1` has an inhibition of 33% (Huh-7; MTT; 20 µM).
The GI50 of `CO[C@]1(C(=O)N[C@@H](C)c2ccc(-n3cc(F)cn3)nc2)CC[C@H](c2nc(C)cc(Nc3cc(C)[nH]n3)n2)CC1` is reported as > 10 µM (NCI-H292; ATP luminescence; 72 h).
`COc1ccc(NC(=O)c2c(Nc3ccccc3)sc(C#N)c2NC(=O)CNc2ccccc2[N+](=O)[O-])cc1` gave a viability of 84.6% (HepG2; SRB; 10 µM; 48 h).
With `Cc1cc(Nc2ccc(C(=O)N/N=C/c3cc4ccccc4[nH]3)cc2)c2cccc(O)c2n1` the inhibition was 60.2% (Huh-7; MTT; 20 µM).
`COc1ccc(NC(=O)c2c(Nc3ccccc3)sc(C(=O)NN=Cc3ccc(C)cc3)c2NC(C)=O)cc1` has a viability of 89.2% (HepG2; SRB; 0.1 µM; 48 h).
With `CC(C)C[C@H](NC(=O)[C@H](Cc1ccccc1)NC(=O)c1cnccn1)B(O)O` the IC50 was 0.017 µM (NCI-H2009; ATP luminescence).
`COc1ccc(NC(=O)c2c(Nc3ccccc3)sc(C(=O)NN=Cc3ccccc3)c2NC(C)=O)cc1` has a viability of 60.2% (HepG2; SRB; 100 µM; 48 h).
With `Cc1c(NC(=O)c2ccc(C(C)(C)C)cc2)cccc1-c1cn(C)c(=O)c(Nc2ccc(C(=O)N3CCOCC3)cc2)n1` the GI50 was > 10 µM (Ramos; 48 h).
With `COc1ccc(NC(=O)c2c(Nc3ccccc3)sc(C#N)c2NC(=O)CNc2ccc(O)cc2)cc1` the viability was 53.9% (HepG2; SRB; 100 µM; 48 h).
`CCOC(=O)c1ccc(NC(=O)C2=C3C(=Nc4ccccc43)NC2=O)cc1` has a viability of 90.2% (HepG2; MTT; 6.25 µM; 24 h).
`C=CC(=O)N1CCC[C@@H](n2nc(-c3ccc(Oc4ccccc4)cc3)c3c(N)ncnc32)C1` has a GI50 of > 10 µM (Ramos; 48 h).
The viability of `CCOC(=O)c1ccc(-n2c(C)cc(/C=C/c3ccc(OC)cc3)c(C#N)c2=O)cc1` is reported as 100% (HepG2; MTT; 1.56 µM; 24 h).
`Cc1cc(Nc2ccc(C(=O)N/N=C/c3ccncc3)cc2)c2cccc(O)c2n1` has an inhibition of 76.9% (Huh-7; MTT; 20 µM).
`CCCCCCCCCCCCNC(=S)NCCCC[C@H](NC(=O)OCc1ccccc1)C(=O)N[C@@H](C)C(=O)N[C@@H](CCCNC(=N)N)C(N)=O` gave an EC50 of 102 to 121 µM (HEK-293T; MTT; 72 h).
`COc1ccc(NCC(=O)Nc2c(C#N)sc(Nc3ccccc3)c2C(=O)Nc2ccc(OC)cc2)cc1` has a viability of 84.4% (HepG2; SRB; 0.1 µM; 48 h).
`CCOC(=O)c1ccc(-n2c(C)cc(/C=C/c3ccc(OCC)cc3)c(C#N)c2=O)cc1` gave a viability of 53.1% (HepG2; MTT; 50 µM; 24 h).
`Cc1cc(Nc2ccc(C(=O)N/N=C/c3ccnc(Cl)c3)cc2)c2cccc(O)c2n1` has an inhibition of 32.9% (Huh-7; MTT; 20 µM).
For `CCOCCOCCOCCNC(=S)NCCCC[C@H](NS(C)(=O)=O)C(=O)N[C@@H](C)C(=O)N[C@@H](CCCNC(=N)N)C(N)=O`, the EC50 was > 100 µM (HEK-293T; MTT; 72 h).
The inhibition of `Cc1cc(Nc2ccc(C(=O)N/N=C/c3cccc(Oc4ccccc4)c3)cc2)c2cccc(O)c2n1` is reported as 61% (Huh-7; MTT; 20 µM).
With `COc1cc(N2CCC(N3CCN(C)CC3)CC2)ccc1Nc1ncc(Cl)c(Nc2ccccc2P(C)(C)=O)n1` the GI50 was 2.76 µM (NCI-H292; ATP luminescence; 72 h).
`Cc1cc(Nc2ccc(C(=O)N/N=C/c3ccc(N(C)C)cc3)cc2)c2cccc(O)c2n1` has an inhibition of 69.9% (Huh-7; MTT; 20 µM).
`CCOC(=O)c1ccc(N2C(N)=C(C#N)C3(C(=O)Nc4ccccc43)C(C#N)=C2O)cc1` (centres unmarked) has a viability of 94.2% (HepG2; MTT; 1.56 µM; 24 h).
